Test results: ChEMBL document CHEMBL1629713, “Discovery of benzoylisoindolines as a novel class of potent, selective and orally active GlyT1 inhibitors” (Bioorg Med Chem Lett, 2010)
In brackets after ≈: the same amount, converted by molar mass.

Tests used:
[1] = Aqueous solubility of the compound by lyophilisate solubility assay; assay type: physicochemical; conditions: buffer
How it was run: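 LYSA: compound in DMSO solution lyophilized, then dissolved in 0.05 M phosphate buffer pH 6.5, stirred 1 h and shaken 2 h; solubility in µg/ml.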

[2] = Clearance in rat at 1.7 mg/kg, iv; assay type: ADME, organism-based; design: dose 1.7 mg/kg, route intravenous; conditions: in vivo
How it was run: (§1)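 Single-dose rat PK with iv doses of 1.7, 2.0 or 2.2 mg/kg and po doses of 2, 5.7 or 6.8 mg/kg. CL, Vss, oral bioavailability, terminal half-life and brain/plasma ratio determined; values averaged from two independent experiments.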

[3] = Permeability of the compound by PAMPA; assay type: ADME; conditions: read-out: permeability
How it was run: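 PAMPA: permeation constant Pe (10^-6 cm/s) measured through artificial membranes.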

[4] = Drug level in rat plasma at 10 mg/kg after 3 hrs; assay type: ADME, organism-based; design: dose 10 mg/kg
How it was run: (§2)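 Rats dosed 10 mg/kg po, n = 6. Striatal extracellular fluid sampled for glycine over 3 h, expressed as maximal fold increase and fold increase at 3 h. Animals sacrificed at 3 h; plasma and brain drug levels measured at 3 h post dose.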

Rattus norvegicus [5] = assay: […] in rat striatum assessed as increase of glycine at 10 mg/kg, po after 3 hrs relative to basal level; assay type: functional; how it was run: as §2
[6] = Terminal half life in rat at 5.7 mg/kg, po; assay type: ADME, organism-based; design: dose 5.7 mg/kg, route oral; conditions: in vivo, read-out: beta t1/2 (converted); how it was run: as §1
Rattus norvegicus [7] = assay: […] in rat striatum assessed as increase of glycine level at 10 mg/kg, po relative to basal level; assay type: functional; how it was run: as §2
[8] = molecular target: T1, Sodium- and chloride-dependent glycine transporter 1 (Homo sapiens, UniProt P48067); assay: Inhibition of human GlyT1 expressed in CHO cells assessed as inhibition of [3H]glycine uptake by liquid scintillation counting; assay type: cell-based
T1 sequence (P48067 whole entry): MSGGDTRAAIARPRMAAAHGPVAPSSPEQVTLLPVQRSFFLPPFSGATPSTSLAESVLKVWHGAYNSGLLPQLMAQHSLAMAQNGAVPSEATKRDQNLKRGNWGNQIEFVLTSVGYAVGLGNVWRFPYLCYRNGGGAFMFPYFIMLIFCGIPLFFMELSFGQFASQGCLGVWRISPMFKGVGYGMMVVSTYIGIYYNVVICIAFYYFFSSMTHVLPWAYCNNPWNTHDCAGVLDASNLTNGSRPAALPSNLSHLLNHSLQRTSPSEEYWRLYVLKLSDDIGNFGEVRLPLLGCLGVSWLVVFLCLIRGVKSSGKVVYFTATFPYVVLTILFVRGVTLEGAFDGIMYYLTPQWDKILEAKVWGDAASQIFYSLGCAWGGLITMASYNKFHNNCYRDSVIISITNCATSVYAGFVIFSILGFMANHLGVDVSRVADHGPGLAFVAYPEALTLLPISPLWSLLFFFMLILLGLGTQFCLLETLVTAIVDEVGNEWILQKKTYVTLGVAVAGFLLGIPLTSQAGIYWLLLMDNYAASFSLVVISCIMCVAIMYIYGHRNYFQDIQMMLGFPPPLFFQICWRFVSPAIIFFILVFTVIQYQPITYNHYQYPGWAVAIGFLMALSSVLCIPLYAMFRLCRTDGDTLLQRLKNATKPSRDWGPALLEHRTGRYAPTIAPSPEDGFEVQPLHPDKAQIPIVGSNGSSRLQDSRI
How it was run: (§3)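 [3H]-glycine uptake inhibition in cells transfected with human GlyT1 or human GlyT2 cDNA. EC50 values averaged from at least two independent experiments.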

[9] = Ratio of drug level in brain to plasma in rat at 5.7 mg/kg, po; assay type: ADME, organism-based; design: dose 5.7 mg/kg, route oral; conditions: read-out: BPR
[10] = Drug level in rat brain at 10 mg/kg after 3 hrs; assay type: ADME, organism-based; design: dose 10 mg/kg; conditions: read-out: Drug uptake; how it was run: as §2
hERG (KCNH2) = hERG (KCNH2) (Homo sapiens, UniProt Q12809); assay: Inhibition of human ERG at 10 uM by patch clamp assay
How it was run: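 hERG block measured by patch clamp at 10 µM; values averaged from at least two independent experiments.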

Mus musculus = assay: Antipsychotic activity in po dosed mouse assessed as inhibition of L-687414-induced hyperlocomotion after 60 mins; assay type: functional; conditions: 1 h, read-out: ID50 (the source's name)
How it was run: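 Mice given compound orally, n = 8 per group; hyperlocomotion induced by L-687,414. Horizontal activity counts recorded over a 60-min period and reported as group means. ID50 (mg/kg) derived from dose-dependent inhibition of the L-687,414-induced response.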

[11] = Intrinsic clearance in rat liver microsomes assessed per mg of protein; assay type: ADME, Microsome
How it was run: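 Intrinsic clearance measured in rat liver microsomes, expressed as µL/min/mg protein.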

[12] = molecular target: T2, Sodium- and chloride-dependent glycine transporter 2 (Homo sapiens, UniProt Q9Y345); assay: Inhibition of human GlyT2 expressed in CHO cells assessed as inhibition of [3H]glycine uptake by liquid scintillation counting; assay type: cell-based; how it was run: as §3
T2 sequence (Q9Y345 whole entry): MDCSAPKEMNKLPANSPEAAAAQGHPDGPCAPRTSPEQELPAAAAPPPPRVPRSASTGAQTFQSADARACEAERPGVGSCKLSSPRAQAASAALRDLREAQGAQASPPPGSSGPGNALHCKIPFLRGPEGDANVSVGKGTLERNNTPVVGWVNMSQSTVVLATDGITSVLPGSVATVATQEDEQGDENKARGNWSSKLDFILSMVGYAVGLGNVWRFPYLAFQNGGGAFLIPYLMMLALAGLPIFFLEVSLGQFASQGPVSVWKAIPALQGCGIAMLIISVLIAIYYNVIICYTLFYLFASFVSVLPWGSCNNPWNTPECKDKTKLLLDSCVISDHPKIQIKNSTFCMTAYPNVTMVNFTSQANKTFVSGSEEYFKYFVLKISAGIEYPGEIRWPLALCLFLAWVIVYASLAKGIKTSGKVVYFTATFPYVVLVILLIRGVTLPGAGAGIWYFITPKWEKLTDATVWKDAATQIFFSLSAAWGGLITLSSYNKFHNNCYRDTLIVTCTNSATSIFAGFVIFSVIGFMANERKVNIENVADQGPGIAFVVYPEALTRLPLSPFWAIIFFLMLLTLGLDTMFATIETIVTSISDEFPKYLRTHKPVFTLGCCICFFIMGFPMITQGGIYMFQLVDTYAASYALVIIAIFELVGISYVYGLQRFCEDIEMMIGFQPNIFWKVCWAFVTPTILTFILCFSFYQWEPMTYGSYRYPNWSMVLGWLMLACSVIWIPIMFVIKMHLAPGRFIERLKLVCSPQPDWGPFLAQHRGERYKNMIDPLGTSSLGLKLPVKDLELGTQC

[13] = Oral bioavailability in rat at 5.7 mg/kg; assay type: ADME, organism-based; conditions: in vivo; how it was run: as §1
[14] = Volume of distribution at steady state in rat at 1.7 mg/kg, iv; assay type: ADME, organism-based; design: dose 1.7 mg/kg, route intravenous; conditions: in vivo, read-out: Vdss; how it was run: as §1
[15] = Terminal half life in rat at 2 mg/kg, po; assay type: ADME, organism-based; design: dose 2 mg/kg, route oral; conditions: in vivo, read-out: beta t1/2 (converted); how it was run: as §1
[16] = Ratio of drug level in brain to plasma in rat at 2 mg/kg, po; assay type: ADME, organism-based; design: dose 2 mg/kg, route oral; conditions: read-out: BPR
[17] = Oral bioavailability in rat at 2 mg/kg; assay type: ADME, organism-based; conditions: in vivo; how it was run: as §1
[18] = Clearance in rat at 2 mg/kg, iv; assay type: ADME, organism-based; design: dose 2 mg/kg, route intravenous; conditions: in vivo; how it was run: as §1
[19] = Volume of distribution at steady state in rat at 2 mg/kg, iv; assay type: ADME, organism-based; design: dose 2 mg/kg, route intravenous; conditions: in vivo, read-out: Vdss; how it was run: as §1
[20] = Ratio of drug level in brain to plasma in rat at 6.8 mg/kg, po; assay type: ADME, organism-based; design: dose 6.8 mg/kg, route oral; conditions: read-out: BPR
[21] = Terminal half life in rat at 6.8 mg/kg, po; assay type: ADME, organism-based; design: dose 6.8 mg/kg, route oral; conditions: in vivo, read-out: beta t1/2 (converted); how it was run: as §1
[22] = Volume of distribution at steady state in rat at 2.2 mg/kg, iv; assay type: ADME, organism-based; design: dose 2.2 mg/kg, route intravenous; conditions: in vivo, read-out: Vdss; how it was run: as §1
[23] = Clearance in rat at 2.2 mg/kg, iv; assay type: ADME, organism-based; design: dose 2.2 mg/kg, route intravenous; conditions: in vivo; how it was run: as §1
[24] = Oral bioavailability in rat at 6.8 mg/kg; assay type: ADME, organism-based; conditions: in vivo; how it was run: as §1
Cytochrome P450 2D6 = Cytochrome P450 2D6 (Homo sapiens, UniProt P10635); assay: Inhibition of CYP2D6; assay type: ADME
[25] = Intrinsic clearance in human liver microsomes assessed per mg of protein; assay type: ADME, Microsome
[26] = molecular target: T1, Sodium- and chloride-dependent glycine transporter 1; assay: Inhibition of human GlyT1; how it was run: as §3
Cytochrome P450 2C9 = Cytochrome P450 2C9 (Homo sapiens, UniProt P11712); assay: Inhibition of CYP2C9; assay type: ADME
[27] = Intrinsic clearance in mouse liver microsomes assessed per mg of protein; assay type: ADME, Microsome
Homo sapiens = species: Homo sapiens; assay: Selectivity ratio of EC50 for human GlyT2 to EC50 for human GlyT1
How it was run: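 Ratio of the two EC50s from a [³H]-glycine uptake inhibition assay run in cells transfected with human GlyT1 cDNA or human GlyT2 cDNA. Each EC50 is the average of at least two independent experiments.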

Cytochrome P450 3A4 = Cytochrome P450 3A4 (Homo sapiens, UniProt P08684); assay: Inhibition of CYP3A4; assay type: ADME
[28] = molecular target: T2, Sodium- and chloride-dependent glycine transporter 2; assay: Inhibition of human GlyT2; how it was run: as §3

Sequence of hERG (KCNH2) (Q12809 whole entry): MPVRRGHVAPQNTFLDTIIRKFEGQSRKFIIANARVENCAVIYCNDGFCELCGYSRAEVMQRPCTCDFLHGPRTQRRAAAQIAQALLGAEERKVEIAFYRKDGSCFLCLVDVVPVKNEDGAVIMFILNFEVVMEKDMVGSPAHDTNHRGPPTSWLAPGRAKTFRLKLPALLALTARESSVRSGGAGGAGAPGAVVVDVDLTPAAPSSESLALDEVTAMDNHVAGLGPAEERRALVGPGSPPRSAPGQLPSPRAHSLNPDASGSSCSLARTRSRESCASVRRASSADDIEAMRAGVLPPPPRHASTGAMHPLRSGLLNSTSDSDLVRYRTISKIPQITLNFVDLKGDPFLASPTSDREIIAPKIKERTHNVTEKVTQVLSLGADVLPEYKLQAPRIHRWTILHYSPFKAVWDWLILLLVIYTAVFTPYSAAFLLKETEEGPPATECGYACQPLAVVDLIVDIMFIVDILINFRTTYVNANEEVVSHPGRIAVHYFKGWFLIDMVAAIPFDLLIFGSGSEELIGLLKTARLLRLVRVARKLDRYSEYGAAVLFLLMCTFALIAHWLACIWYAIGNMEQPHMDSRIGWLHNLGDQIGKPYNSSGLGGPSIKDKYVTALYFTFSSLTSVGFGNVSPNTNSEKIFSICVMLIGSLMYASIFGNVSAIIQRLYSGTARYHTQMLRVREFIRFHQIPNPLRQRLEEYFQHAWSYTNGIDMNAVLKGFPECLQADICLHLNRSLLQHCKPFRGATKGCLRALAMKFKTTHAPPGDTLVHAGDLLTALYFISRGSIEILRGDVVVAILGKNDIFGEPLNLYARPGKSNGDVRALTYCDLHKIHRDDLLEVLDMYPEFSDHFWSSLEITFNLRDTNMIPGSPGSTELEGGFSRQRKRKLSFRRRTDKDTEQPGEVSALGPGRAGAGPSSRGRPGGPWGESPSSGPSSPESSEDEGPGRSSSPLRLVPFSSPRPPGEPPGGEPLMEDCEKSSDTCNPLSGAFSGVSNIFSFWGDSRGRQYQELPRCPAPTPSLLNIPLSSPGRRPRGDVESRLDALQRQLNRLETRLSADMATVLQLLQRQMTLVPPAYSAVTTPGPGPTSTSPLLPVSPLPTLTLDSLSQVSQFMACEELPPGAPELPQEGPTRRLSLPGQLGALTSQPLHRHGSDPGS
Sequence of Cytochrome P450 3A4 (P08684 whole entry): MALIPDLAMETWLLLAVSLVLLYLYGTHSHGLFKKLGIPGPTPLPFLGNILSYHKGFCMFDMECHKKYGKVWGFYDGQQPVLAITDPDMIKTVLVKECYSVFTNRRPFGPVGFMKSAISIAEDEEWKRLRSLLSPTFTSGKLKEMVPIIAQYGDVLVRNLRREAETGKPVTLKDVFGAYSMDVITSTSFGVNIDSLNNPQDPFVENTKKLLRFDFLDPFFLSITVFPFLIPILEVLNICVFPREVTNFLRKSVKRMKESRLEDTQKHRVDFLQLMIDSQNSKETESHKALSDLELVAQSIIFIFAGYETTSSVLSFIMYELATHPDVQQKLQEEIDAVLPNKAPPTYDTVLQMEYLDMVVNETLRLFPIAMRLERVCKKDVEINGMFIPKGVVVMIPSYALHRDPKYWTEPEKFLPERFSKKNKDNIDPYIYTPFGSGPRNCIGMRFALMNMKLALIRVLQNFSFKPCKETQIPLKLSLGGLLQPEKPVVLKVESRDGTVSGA
Sequence of Cytochrome P450 2D6 (P10635 whole entry): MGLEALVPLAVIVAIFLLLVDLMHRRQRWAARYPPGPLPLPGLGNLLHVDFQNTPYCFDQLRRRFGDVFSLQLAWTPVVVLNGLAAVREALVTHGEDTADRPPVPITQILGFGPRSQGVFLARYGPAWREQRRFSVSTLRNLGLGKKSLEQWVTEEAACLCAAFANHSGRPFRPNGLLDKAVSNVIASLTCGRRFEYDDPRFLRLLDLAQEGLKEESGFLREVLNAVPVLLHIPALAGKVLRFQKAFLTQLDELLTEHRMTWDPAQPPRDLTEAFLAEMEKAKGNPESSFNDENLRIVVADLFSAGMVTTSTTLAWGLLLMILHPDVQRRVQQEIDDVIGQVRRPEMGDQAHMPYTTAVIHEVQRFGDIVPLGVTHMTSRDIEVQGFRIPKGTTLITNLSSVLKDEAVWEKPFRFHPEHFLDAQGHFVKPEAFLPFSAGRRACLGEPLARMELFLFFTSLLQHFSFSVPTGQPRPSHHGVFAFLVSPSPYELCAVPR
Sequence of Cytochrome P450 2C9 (P11712 whole entry): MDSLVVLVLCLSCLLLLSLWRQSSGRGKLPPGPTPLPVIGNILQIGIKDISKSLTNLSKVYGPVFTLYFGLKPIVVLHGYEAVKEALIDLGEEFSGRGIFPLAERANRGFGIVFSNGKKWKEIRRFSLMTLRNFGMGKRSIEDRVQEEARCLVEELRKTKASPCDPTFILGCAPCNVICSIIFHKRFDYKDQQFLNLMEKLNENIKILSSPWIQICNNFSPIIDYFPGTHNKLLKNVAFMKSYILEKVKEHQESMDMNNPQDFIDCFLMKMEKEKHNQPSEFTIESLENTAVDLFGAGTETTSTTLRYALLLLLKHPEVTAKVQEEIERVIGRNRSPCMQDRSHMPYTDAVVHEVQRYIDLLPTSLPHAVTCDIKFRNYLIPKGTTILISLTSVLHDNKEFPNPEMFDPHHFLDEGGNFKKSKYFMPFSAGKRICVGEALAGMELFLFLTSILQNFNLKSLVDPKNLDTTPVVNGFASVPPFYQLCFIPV

CC(C)Oc1ccc(S(C)(=O)=O)cc1C(=O)N1Cc2ccc(C3CCOCC3)cc2C1
solubility [1]: 191 µg/mL (≈ 431 µM) | clearance [2]: 22 mL/min/kg | Papp [3]: 4.2 ×10⁻⁶ cm/s | concentration at 3 h [4]: 279 ng/mL | fold change (FC) (Rattus norvegicus [5]): 1.5 | half-life [6]: 96 min | fold change (FC) (Rattus norvegicus [7]): 1.9 | EC50 [8]: 28 nM | Kp [9]: 0.6 | concentration at 3 h [10]: 159 ng/mL | inhibition at 10 µM (hERG (KCNH2)): 10% | ED50 (Mus musculus): 0.5 mg/kg | microsomal CLint [11]: 18.9 µL/min/mg | EC50 [12]: > 30 µM | bioavailability [13]: 40% | Vd [14]: 2 L/kg

C[C@H](Oc1ccc(S(C)(=O)=O)cc1C(=O)N1Cc2cc(C(F)(F)F)cnc2C1)C(F)(F)F
solubility [1]: 280 µg/mL (≈ 580 µM) | half-life [15]: 360 min | Papp [3]: 5 ×10⁻⁶ cm/s | concentration at 3 h [4]: 2500 ng/mL | Kp [16]: 0.2 | bioavailability [17]: 55% | fold change (FC) (Rattus norvegicus [5]): 1.8 | clearance [18]: 1.7 mL/min/kg | fold change (FC) (Rattus norvegicus [7]): 1.8 | EC50 [8]: 50 nM | concentration at 3 h [10]: 500 ng/mL | inhibition at 10 µM (hERG (KCNH2)): 12% | Vd [19]: 1.4 L/kg | ED50 (Mus musculus): 0.4 mg/kg | microsomal CLint [11]: 1.9 µL/min/mg | EC50 [12]: > 30 µM

C[C@H](Oc1ccc(S(C)(=O)=O)cc1C(=O)N1Cc2ccc(C3CCOCC3)cc2C1)C(F)(F)F
Kp [20]: 0.6 | solubility [1]: 76 µg/mL (≈ 153 µM) | half-life [21]: 192 min | Vd [22]: 3.7 L/kg | Papp [3]: 3.3 ×10⁻⁶ cm/s | concentration at 3 h [4]: 480 ng/mL | fold change (FC) (Rattus norvegicus [5]): 2 | fold change (FC) (Rattus norvegicus [7]): 2.1 | EC50 [8]: 14 nM | concentration at 3 h [10]: 274 ng/mL | clearance [23]: 21 mL/min/kg | inhibition at 10 µM (hERG (KCNH2)): 23% | ED50 (Mus musculus): 0.5 mg/kg | microsomal CLint [11]: 13.9 µL/min/mg | EC50 [12]: > 30 µM | bioavailability [24]: 65%

C[C@H](Oc1ccc(S(C)(=O)=O)cc1C(=O)N1Cc2ccc(Cl)cc2C1)C(F)(F)F
solubility [1]: < 1 µg/mL | Papp [3]: 4.4 ×10⁻⁶ cm/s | IC50 (Cytochrome P450 2D6): > 38 µM | microsomal CLint [25]: 2.4 µL/min/mg | EC50 [26]: 135 nM | IC50 (Cytochrome P450 2C9): > 38 µM | microsomal CLint [27]: 23.3 µL/min/mg | Ratio EC50 (Homo sapiens): > 200 | ED50 (Mus musculus): 20 mg/kg | IC50 (Cytochrome P450 3A4): > 38 µM | EC50 [28]: 30 µM
